Compound activity (PubChem)
Shown are actives, neighbours in structure and some others; about 4.3% of the full set was active somewhere.
OX1R antag-1 – antagonists of human orexin 1 receptor (OX1R); OX1R-expressing cells, FRET antagonist read-out; inhibition, % at 6.6 µM; actives 1.8% (n = 330,000); AID 485270, 2010; in the data active = inhibition mostly above about 38%, no sharp cut-off; inactive = mostly below about 40%
Target sequence (O43613 whole entry, looked up): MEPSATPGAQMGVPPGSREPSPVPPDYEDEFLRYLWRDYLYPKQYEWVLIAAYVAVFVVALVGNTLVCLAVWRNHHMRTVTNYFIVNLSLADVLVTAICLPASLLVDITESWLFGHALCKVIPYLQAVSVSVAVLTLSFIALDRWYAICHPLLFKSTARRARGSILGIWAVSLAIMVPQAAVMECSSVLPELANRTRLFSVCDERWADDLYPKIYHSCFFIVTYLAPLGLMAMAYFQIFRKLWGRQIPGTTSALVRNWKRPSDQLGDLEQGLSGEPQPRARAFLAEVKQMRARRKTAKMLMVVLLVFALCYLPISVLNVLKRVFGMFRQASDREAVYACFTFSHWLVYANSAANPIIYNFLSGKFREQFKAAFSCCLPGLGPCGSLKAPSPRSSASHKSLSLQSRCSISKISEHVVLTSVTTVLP
GalR3 antag – GalR3 antagonists in HEK293 cells, primary screen, cell-based, fluorescence readout; actives 0.44% (n = 360,000); Galanin receptor type 3 (Homo sapiens), O60755; inhibition, % at 3 µM; HEK293 GalR3-CNG cAMP membrane potential fluorescence; galR3 body fused to GalR1 C-terminus;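 active = inhibition above the screen-wide average plus 3 SD, cut at about 13% in these data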;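 note: forskolin and galanin both at EC90 stimulate the cells; cAMP rise reported by CNG channel membrane potential dye signal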
Target sequence (O60755 1-299 limits assumed): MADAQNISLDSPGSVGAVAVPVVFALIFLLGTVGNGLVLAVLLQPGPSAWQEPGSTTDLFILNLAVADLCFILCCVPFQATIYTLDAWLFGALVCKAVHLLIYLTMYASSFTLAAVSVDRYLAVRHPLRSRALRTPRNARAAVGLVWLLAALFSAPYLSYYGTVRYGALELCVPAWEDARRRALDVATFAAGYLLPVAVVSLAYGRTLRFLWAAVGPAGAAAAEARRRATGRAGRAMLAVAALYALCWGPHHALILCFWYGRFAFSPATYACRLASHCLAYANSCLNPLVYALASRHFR
TAAR1 ag – human TAAR1 agonists, primary screen, Fluo-8 calcium fluorescence, CHO RD-HGA16 cells. AID 624467, 2012. activation, % at 3 µM. actives 0.99% (n = 360,000). Trace amine-associated receptor 1 (Homo sapiens), Q96RJ0. vehicle wells 0%, saturating PEA agonist 100%;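 active = activation above the mean activation of all test compounds in the run plus 3 SD, cut at about 38% in these data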
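Test system: RD-HGA16 (CHO) cells co-expressing Gα16 and hTAAR1; dosing: one-point dosing at 3 µM (nominal); timing: 17-24 h seeding, 75 min 37 °C dye, 30 min RT; signal: kinetic Fluo-8 calcium fluorescence; read-out basis: % activation relative to PEA EC100 response; controls: DMSO and PEA EC100; replicates: n 1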
CHO parental Ca – ATP-evoked calcium signal inhibitors, parental CHO, primary screen, counter-screen for OX1R antagonist project, cell-based, fluorescence, Fluo-8 calcium dye | parental CHO-K1, ATP-induced calcium, Fluo-8 fluorescence | inhibition, % at 5.6 µM | actives 0.63% (n = 330,000);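 active = inhibition above that plate's mean sample inhibition plus 3 SD, cut at about 26% in these data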
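Assay system: parental CHO cells; Read-out basis: percent inhibition of ATP-evoked calcium rise, normalized to controls; Benchmarks: ATP and no-ATP DMSO wells; Compound dosing: single nominal dose of 5.6 µM per compound; Signal: Fluo-8 calcium dye fluorescence; Also added: ATP as calcium-mobilizing challenge; Repeats: singlicate.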
TAAR1 antagonist – human TAAR1 antagonists, primary screen, Fluo-8 calcium fluorescence, CHO RD-HGA16 cells; inhibition, % at 3 µM; actives 1.5% (n = 360,000); AID 624466, 2012; antagonist;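 active = inhibition above a per-plate cutoff, the mean inhibition of test compounds on that plate plus 3 SD, cut at about 49% in these data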
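Assay system: RD-HGA16 CHO cells with stable hTAAR1 and Gα16 / Reagent: EC80 β-phenethylamine stimulus / Doses: 3 µM, single point / Timing: dye loading 75 min at 37 °C, then 30 min room temperature / Measured by: Fluo-8 intracellular calcium dye fluorescence, real-time kinetic reads / Controls: vehicle wells and EC80 agonist wells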
OX1R antag-2 – OX1R (HCRTR1) antagonists, primary screen, fluorescence, CHO/OX1R cells, Fluo-8 calcium, orexin A; Orexin/Hypocretin receptor type 1 (Homo sapiens), O43613; Fluo-8 calcium fluorescence; inhibition, % at 5 µM; actives 0.43% (n = 330,000);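 active = inhibition above its plate's threshold, mean inhibition of all tested compounds on the plate plus 3 SD, cut at about 37% in these data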
Hits are given with their value.

How did CS(=O)(=O)NCCCNc1ccc(Cl)cc1[N+](=O)[O-] do in these assays?
OX1R antag-1: 43; GalR3 antag: inactive; TAAR1 ag: inactive; CHO parental Ca: inactive; TAAR1 antagonist: inactive; OX1R antag-2: inactive

How did COc1ccc(CNC(=O)c2cc3c(C)nc4ccccc4c3o2)c(OC)c1 do in these assays?
OX1R antag-1: 56; CHO parental Ca: 57; OX1R antag-2: inactive

How did O=C(CN1C(=O)/C(=C\c2ccccc2Br)Oc2ccccc21)NCCCN1CCOCC1 do in these assays?
OX1R antag-1: 49; GalR3 antag: inactive; TAAR1 ag: inactive; CHO parental Ca: inactive; TAAR1 antagonist: inactive; OX1R antag-2: inactive

What do the screens show for `Nc1ncc(Br)cc1S(=O)(=O)NCCC(=O)Nc1cccc(Cl)c1`?
OX1R antag-1: inactive; GalR3 antag: inactive; TAAR1 ag: inactive; CHO parental Ca: inactive; TAAR1 antagonist: inactive; OX1R antag-2: inactive

What do the screens show for `CC(C)c1ccc(S(=O)(=O)Nc2ccc(SC(F)F)cc2)cc1`?
OX1R antag-1: inactive; GalR3 antag: inactive; TAAR1 ag: inactive; CHO parental Ca: 42.1; TAAR1 antagonist: inactive; OX1R antag-2: inactive

How did COc1cccc(NC(=O)Nc2ccc(C)c(Cl)c2)c1 do in these assays?
OX1R antag-1: inactive; GalR3 antag: inactive; TAAR1 ag: inactive; CHO parental Ca: 90; TAAR1 antagonist: inactive; OX1R antag-2: 38

How did CC(C(=O)Nc1ccc2c(c1)OCO2)c1ccc([N+](=O)[O-])cc1 (stereo not drawn) do in these assays?
OX1R antag-1: inactive; GalR3 antag: inactive; TAAR1 ag: inactive; CHO parental Ca: inactive; TAAR1 antagonist: inactive; OX1R antag-2: inactive

How did Cc1ccc(N)cc1O do in these assays?
OX1R antag-1: 38.4; GalR3 antag: inactive; TAAR1 ag: inactive; CHO parental Ca: inactive; TAAR1 antagonist: inactive; OX1R antag-2: inactive

Results for COc1cccc(NC(=O)CN(C)C(=O)CSCC(=O)Nc2ccc(C)cc2)c1 ?
OX1R antag-1: 29.6; GalR3 antag: inactive; TAAR1 ag: inactive; CHO parental Ca: inactive; TAAR1 antagonist: inactive; OX1R antag-2: inactive

What do the screens show for `N#Cc1c(=O)c2nc(NCc3ccccc3)ncc2n2ccccc12`?
OX1R antag-1: 62.1; GalR3 antag: inactive; TAAR1 ag: inactive; CHO parental Ca: inactive; TAAR1 antagonist: inactive; OX1R antag-2: inactive

What do the screens show for `COCCN1C[C@@H](CO)O[C@@H](n2cnc3c(N(C)C(C)C)ncnc32)C1`?
GalR3 antag: inactive; TAAR1 ag: inactive; TAAR1 antagonist: inactive

Results for COc1ccc(C2CC(=O)C(c3ccc(C(F)(F)F)cc3)=CN2Cc2ccccc2)cc1 (stereo not drawn) ?
GalR3 antag: inactive; TAAR1 ag: inactive; TAAR1 antagonist: inactive

What do the screens show for `COc1cccc(-n2cc(C(=O)NCCCOC(C)C)c3ccccc3c2=O)c1`?
OX1R antag-1: inactive; GalR3 antag: inactive; TAAR1 ag: inactive; CHO parental Ca: inactive; TAAR1 antagonist: inactive; OX1R antag-2: inactive

How did COc1ccnc(Oc2cccc(C(F)(F)F)c2)c1C(=O)N/C=N/OCc1ccccc1F do in these assays?
OX1R antag-1: inactive; GalR3 antag: inactive; TAAR1 ag: inactive; CHO parental Ca: inactive; TAAR1 antagonist: 54; OX1R antag-2: inactive

What do the screens show for `COc1ccc(/C=N/NC(=O)CCCOc2ccc(Cl)cc2Cl)cc1[N+](=O)[O-]`?
OX1R antag-1: inactive; GalR3 antag: inactive; TAAR1 ag: inactive; CHO parental Ca: inactive; TAAR1 antagonist: 48.8; OX1R antag-2: inactive

How did CN1C[C@@H]2[C@@H]3C(=O)N(Cc4ccccc4)C(=O)[C@@H]3[C@](Cc3ccccc3)(C1=O)N2C(=O)c1ccc(C(C)(C)C)cc1 do in these assays?
GalR3 antag: inactive; TAAR1 ag: 41.5; TAAR1 antagonist: inactive

How did CCN(CC)c1ccc2cc(C(N)=O)c(=N)oc2c1 do in these assays?
OX1R antag-1: inactive; GalR3 antag: inactive; TAAR1 ag: inactive; CHO parental Ca: inactive; TAAR1 antagonist: inactive; OX1R antag-2: inactive

What do the screens show for `COCCCn1c(=N)c(C(=O)NC2CCCCC2)cc2c(=O)n3ccccc3nc21`?
OX1R antag-1: 76; GalR3 antag: inactive; TAAR1 ag: inactive; CHO parental Ca: inactive; TAAR1 antagonist: inactive; OX1R antag-2: inactive

What do the screens show for `O=C(NCc1ccccc1)c1sc(=S)n2c1[nH]c(=O)c1ccccc12`?
OX1R antag-1: inactive; GalR3 antag: inactive; TAAR1 ag: 44.2; CHO parental Ca: inactive; TAAR1 antagonist: inactive; OX1R antag-2: inactive

What do the screens show for `Cc1ccccc1OCCSc1nc2ccccc2n1CCC(=O)O`?
OX1R antag-1: 74; GalR3 antag: inactive; TAAR1 ag: inactive; CHO parental Ca: inactive; TAAR1 antagonist: inactive; OX1R antag-2: inactive

What do the screens show for `COCCCNC(=O)[C@H]1O[C@@H](n2cnc3c(=O)[nH]c(N)nc32)[C@H](O)[C@@H]1O`?
GalR3 antag: inactive; TAAR1 ag: inactive; TAAR1 antagonist: inactive

What do the screens show for `Nc1[nH]c(C(=O)c2ccccc2)c(-c2ccccn2)c1C(=O)c1c[nH]c2ccc(F)cc12`?
GalR3 antag: inactive; TAAR1 ag: inactive; TAAR1 antagonist: inactive

Results for CCOC(=O)C1=C(Cn2cnc3ccccc32)NC(=O)NC1c1cc(C)ccc1C (stereo not drawn) ?
OX1R antag-1: inactive; GalR3 antag: inactive; TAAR1 ag: 58; CHO parental Ca: 95; TAAR1 antagonist: 65; OX1R antag-2: 79

Results for CCc1cc2cc(C)cc(C)c2nc1Cl ?
OX1R antag-1: inactive; GalR3 antag: inactive; TAAR1 ag: inactive; CHO parental Ca: inactive; TAAR1 antagonist: inactive; OX1R antag-2: inactive

Results for Cc1cc(SCC(=O)N/N=C/c2ccc(O)c(O)c2O)c(C)cc1Br ?
OX1R antag-1: inactive; GalR3 antag: inactive; TAAR1 ag: inactive; CHO parental Ca: inactive; TAAR1 antagonist: inactive; OX1R antag-2: inactive

How did COc1cccc(C(C(=O)NC2CCCC2)N(C(=O)c2csnn2)C2CC2)c1 (stereo not drawn) do in these assays?
OX1R antag-1: inactive; GalR3 antag: inactive; TAAR1 ag: inactive; CHO parental Ca: inactive; TAAR1 antagonist: inactive; OX1R antag-2: inactive

Results for O=[N+]([O-])c1ccc(-n2nnnc2-c2ccccc2)cc1 ?
OX1R antag-1: 54.1; GalR3 antag: inactive; TAAR1 ag: inactive; CHO parental Ca: inactive; TAAR1 antagonist: inactive; OX1R antag-2: inactive

How did CCOC(=O)c1c(C)[nH]c(C(=O)/C(C#N)=C/c2ccc(OC)c(OC)c2)c1C do in these assays?
OX1R antag-1: inactive; GalR3 antag: inactive; TAAR1 ag: inactive; CHO parental Ca: inactive; TAAR1 antagonist: inactive; OX1R antag-2: inactive

How did COC(=O)c1ccc(COC(=O)c2ccccc2OC)cc1 do in these assays?
OX1R antag-1: inactive; GalR3 antag: inactive; TAAR1 ag: inactive; CHO parental Ca: inactive; TAAR1 antagonist: inactive; OX1R antag-2: inactive
